Columns and labels:
[1] = molecular target: T1, Cholecystokinin receptor type A (Rattus norvegicus, UniProt P30551); assay: Displacement of [125I]BH-CCK8 from CCK1 receptor in Sprague-Dawley rat pancreatic acinar cells
T1 sequence (P30551 whole entry): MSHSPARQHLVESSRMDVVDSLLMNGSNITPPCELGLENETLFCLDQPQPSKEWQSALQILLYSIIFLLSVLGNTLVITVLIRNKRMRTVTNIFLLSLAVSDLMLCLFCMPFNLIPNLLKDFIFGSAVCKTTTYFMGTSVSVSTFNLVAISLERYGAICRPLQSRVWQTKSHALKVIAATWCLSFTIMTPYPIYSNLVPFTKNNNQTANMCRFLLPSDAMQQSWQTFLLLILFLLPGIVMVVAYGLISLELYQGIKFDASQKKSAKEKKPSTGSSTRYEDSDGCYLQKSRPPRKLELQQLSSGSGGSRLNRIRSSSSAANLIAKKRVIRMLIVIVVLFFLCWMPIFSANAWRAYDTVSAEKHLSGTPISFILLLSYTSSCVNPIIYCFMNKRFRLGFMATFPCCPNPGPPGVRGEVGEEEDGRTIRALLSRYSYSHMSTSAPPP
In short: (§1)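 Pancreatic acini were obtained by enzymatic digestion from male Sprague Dawley rats fasted 18–24 h with water allowed. Cells were incubated with 25 pM (final) [125I]BH-CCK-8 and competitors at 37 °C for 30 min with shaking. The reaction was stopped with ice-cold Hepes-Ringer (1% BSA, soybean trypsin inhibitor, pH 7.4), then centrifuged 5 min at 12,500g, and pellet radioactivity was measured.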

[2] = molecular target: Gastrin/cholecystokinin type B receptor (Cavia porcellus, UniProt H0VZC5); assay: Displacement of [125I]BH-CCK8 from CCK2 receptor in Hartley guinea pig cerebral cortex
Sequence of Gastrin/cholecystokinin type B receptor (H0VZC5 1-426): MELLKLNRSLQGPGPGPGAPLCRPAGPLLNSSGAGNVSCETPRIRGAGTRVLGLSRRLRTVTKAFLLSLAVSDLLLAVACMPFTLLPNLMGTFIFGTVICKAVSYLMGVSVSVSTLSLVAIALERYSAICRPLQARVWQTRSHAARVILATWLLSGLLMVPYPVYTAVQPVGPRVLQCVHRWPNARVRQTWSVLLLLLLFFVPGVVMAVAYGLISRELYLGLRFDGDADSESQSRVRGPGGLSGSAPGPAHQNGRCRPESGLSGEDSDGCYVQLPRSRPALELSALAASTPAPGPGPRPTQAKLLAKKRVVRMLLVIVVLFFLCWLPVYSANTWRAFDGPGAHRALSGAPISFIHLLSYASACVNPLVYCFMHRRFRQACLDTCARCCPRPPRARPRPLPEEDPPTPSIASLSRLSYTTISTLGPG

[3] = test system: Gastrin/cholecystokinin type B receptor (Cavia porcellus); assay: Displacement of [125I]BH-CCK8 from CCK2 receptor in Hartley guinea pig cerebral cortex at 30 uM
[4] = molecular target: T2, Cholecystokinin receptor type A (Cavia porcellus) (UniProt Q63931); assay: Antagonist activity against CCK1 receptor in Hartley guinea pig gallbladder assessed as inhibition of CCK-8- stimulated contraction at 1 uM; type: functional
T2 sequence (whole entry): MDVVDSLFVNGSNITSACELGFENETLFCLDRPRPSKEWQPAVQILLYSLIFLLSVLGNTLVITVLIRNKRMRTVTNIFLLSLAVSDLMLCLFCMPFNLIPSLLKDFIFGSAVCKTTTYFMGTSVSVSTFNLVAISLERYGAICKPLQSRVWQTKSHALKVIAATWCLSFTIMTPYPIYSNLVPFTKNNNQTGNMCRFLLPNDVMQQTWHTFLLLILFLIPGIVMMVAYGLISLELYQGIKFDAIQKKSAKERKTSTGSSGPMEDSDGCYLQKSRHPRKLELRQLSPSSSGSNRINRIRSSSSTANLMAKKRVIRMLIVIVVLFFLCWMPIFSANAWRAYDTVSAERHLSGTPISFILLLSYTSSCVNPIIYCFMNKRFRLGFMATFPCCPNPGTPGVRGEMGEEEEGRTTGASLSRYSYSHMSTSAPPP
In short: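 Circular smooth-muscle strips (about 3 × 15 mm) hung in organ baths of Krebs–Henseleit at 32 °C, gassed 95% O2–5% CO2, and equilibrated 60 min with washes every 15 min. Antagonist or vehicle was applied 5 min before a submaximal (70–80%) CCK-8 concentration. Isometric contraction was recorded and activity expressed as percent inhibition of agonist contraction.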

[5] = test system: Gastrin/cholecystokinin type B receptor (Cavia porcellus); assay: Displacement of [125I]BH-CCK8 from CCK2 receptor in Hartley guinea pig cerebral cortex at 10 uM
[6] = molecular target: T3, Cholecystokinin receptor type A (Rattus norvegicus) (UniProt P30551); assay: Displacement of [125I]BH-CCK8 from CCK1 receptor in Sprague-Dawley rat pancreatic acinar cells at 3 uM; in short: as §1
T3 sequence (whole entry): T1 sequence (P30551 whole entry)

[7] = molecular target: T3, Cholecystokinin receptor type A (Rattus norvegicus); assay: Displacement of [125I]BH-CCK8 from CCK1 receptor in Sprague-Dawley rat pancreatic acinar cells at 10 uM; in short: as §1
[8] = test system: Gastrin/cholecystokinin type B receptor (Cavia porcellus); assay: Displacement of [125I]BH-CCK8 from CCK2 receptor in Hartley guinea pig cerebral cortex at 1 uM

| SMILES | IC50 [1] | Activity [5] | other results |
| --- | --- | --- | --- |
| O=C(Nc1ccccc1C(=O)NC(Cc1ccccc1)C(=O)O)c1cc2ccccc2[nH]1 (stereo unspecified) | 0.197 µM | – | IC50 [2]: 16.4 µM |
| CC(C)C[C@@H](NC(=O)c1ccccc1NC(=O)c1cc2ccccc2[nH]1)C(=O)O | 0.046 µM | – | IC50 [2]: 14.7 µM |
| CSCC[C@H](NC(=O)c1ccccc1NC(=O)c1cc2ccccc2[nH]1)C(=O)O | 2.75 µM | – | Activity [3]: 31% |
| CSCC[C@@H](NC(=O)c1ccccc1NC(=O)c1cc2ccccc2[nH]1)C(=O)O | 0.027 µM | – | IC50 [2]: 11.4 µM |
| CSCCC(NC(=O)c1ccccc1NC(=O)c1cc2ccccc2[nH]1)C(=O)O (stereo unspecified) | 0.052 µM | < 20% | inhibition [4]: 100% |
| O=C(O)CNC(=O)c1ccccc1NC(=O)c1cc2ccccc2[nH]1 | 5.52 µM | – | – |
| CCCCCN(CCCCC)C(=O)C(Cc1ccccc1)NC(=O)c1ccccc1NC(=O)c1cc2ccccc2[nH]1 (stereo unspecified) | – | – | Activity [6]: < 20%; Activity [3]: < 20% |
| O=C(Nc1ccccc1C(=O)NCCc1c[nH]c2ccccc12)c1cc2ccccc2[nH]1 | – | < 20% | Activity [6]: < 20% |
| O=C(Nc1ccccc1C(=O)NCCc1ccccc1)c1cc2ccccc2[nH]1 | – | < 20% | Activity [6]: < 20% |
| O=C(O)CCCNC(=O)c1ccccc1NC(=O)c1cc2ccccc2[nH]1 | – | – | Activity [6]: < 20%; Activity [3]: < 20% |
| O=C(O)CCNC(=O)c1ccccc1NC(=O)c1cc2ccccc2[nH]1 | – | – | Activity [6]: < 20%; Activity [3]: < 20% |
| CC(NC(=O)c1ccccc1NC(=O)c1cc2ccccc2[nH]1)C(=O)O (racemic) | 3.24 µM | < 20% | – |
| CC(Cc1ccccc1)NC(=O)c1ccccc1NC(=O)c1cc2ccccc2[nH]1 (racemic) | 3.15 µM | < 20% | – |
| O=C(O)CC(Cc1ccccc1)NC(=O)c1ccccc1NC(=O)c1cc2ccccc2[nH]1 (racemic) | – | – | Activity [7]: 25%; IC50 [2]: 16.9 µM |
| O=C(Nc1ccccc1C(=O)NC(Cc1c[nH]c2ccccc12)C(=O)O)c1cc2ccccc2[nH]1 (racemic) | 0.445 µM | – | – |
| O=C(Nc1ccccc1C(=O)NC(Cc1ccc(O)cc1)C(=O)O)c1cc2ccccc2[nH]1 (racemic) | 2.07 µM | – | – |
| NC(=O)C(Cc1ccccc1)NC(=O)c1ccccc1NC(=O)c1cc2ccccc2[nH]1 (racemic) | 8.53 µM | < 20% | – |
| O=C(Nc1ccccc1C(=O)NC(Cc1ccc(OCc2ccccc2)cc1)C(=O)O)c1cc2ccccc2[nH]1 (racemic) | 1.16 µM | < 20% | – |
| CC(C)C(NC(=O)c1ccccc1NC(=O)c1cc2ccccc2[nH]1)C(=O)O (racemic) | 0.288 µM | – | – |
| CC(C)CC(NC(=O)c1ccccc1NC(=O)c1cc2ccccc2[nH]1)C(=O)O (racemic) | 0.083 µM | – | inhibition [4]: 100% |
| CSCCC(NC(=O)c1ccccc1NC(=O)c1cc2ccccc2n1C)C(=O)O (racemic) | 0.092 µM | < 20% | – |
| CCOC(=O)C(Cc1ccccc1)NC(=O)c1ccccc1NC(=O)c1cc2ccccc2[nH]1 (racemic) | – | – | Activity [6]: 20%; Activity [3]: < 20% |
| O=C(Nc1ccccc1C(=O)NC(CO)Cc1ccccc1)c1cc2ccccc2[nH]1 (racemic) | – | – | Activity [6]: 32% |
| O=C(O)CC(NC(=O)c1ccccc1NC(=O)c1cc2ccccc2[nH]1)C(=O)O (racemic) | – | – | Activity [7]: < 20%; Activity [8]: < 20% |
| O=C(O)CCC(NC(=O)c1ccccc1NC(=O)c1cc2ccccc2[nH]1)C(=O)O (racemic) | – | < 20% | Activity [7]: < 20% |

— ChEMBL document CHEMBL1153940, “Anthranilic acid based CCK1 receptor antagonists: blocking the receptor with the same 'words' of the endogenous ligand” (Bioorg Med Chem, 2009)
